In the library only some 0.99% were active in any assay of this set; here they are far more common.
Tn7 DDE FP: inhibitors of Tn7 peptide binding to human fibrin DD(E). P02675. FP displacement of FITC-Tn7 peptide from fibrin DD(E); 0% = median of compound wells per plate. inhibition, % at 8.3 µM. hit rate 0.13% among 370,000;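 active = inhibition above the mean of compounds falling within the control limits plus 3 SD of them, cut at about 14% in these data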;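 also: 0% = plate median of compound wells and 100% = 10 µM Aha-Tn7 peptide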
Target sequence (P02675 whole entry, looked up): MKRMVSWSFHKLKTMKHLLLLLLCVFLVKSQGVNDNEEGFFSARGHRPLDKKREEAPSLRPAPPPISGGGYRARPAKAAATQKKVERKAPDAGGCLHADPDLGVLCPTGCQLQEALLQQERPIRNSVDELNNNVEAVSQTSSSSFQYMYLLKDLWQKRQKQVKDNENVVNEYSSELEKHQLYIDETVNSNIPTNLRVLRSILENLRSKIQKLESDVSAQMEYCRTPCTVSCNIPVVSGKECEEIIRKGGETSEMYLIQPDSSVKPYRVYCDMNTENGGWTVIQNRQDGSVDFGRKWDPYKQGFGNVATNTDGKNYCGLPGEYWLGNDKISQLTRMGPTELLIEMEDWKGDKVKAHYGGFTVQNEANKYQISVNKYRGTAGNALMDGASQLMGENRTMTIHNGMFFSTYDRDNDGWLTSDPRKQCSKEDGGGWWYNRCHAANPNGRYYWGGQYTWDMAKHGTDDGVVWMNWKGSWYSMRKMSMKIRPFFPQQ
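Also added: labelled Tn7 tracer, 0.1 µM; Assay system: human fibrin DD(E) protein; Amount: 2 µM fibrin DD(E); Schedule: 10 min compound pre-incubation, 3 h probe incubation at room temperature; Repeats: one replicate per compound; Read-out basis: percent inhibition; Measured by: fluorescence polarization of the labelled Tn7 tracer.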
Tn6 DDE FP: DD(E)-Tn6 binding inhibition, primary FP screen. Fibrin DD(E) TRITC-Tn6 fluorescence polarization displacement. inhibition, % at 8.3 µM. hit rate 0.21% among 370,000;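 active = inhibition above a per-campaign cutoff: mean of compounds within control limits plus 3 SD, cut at about 15% in these data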;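 also: 0% = median of all compound wells on the plate and 100% = blocking peptide control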
GRK2 aptamer HTS: inhibitors of human GRK2 displacing RNA aptamer | AID 488847 | inhibition of aptamer binding, % at 10 µM | bead flow cytometry, FAM-aptamer displacement from GRK2 | hit rate 0.59% among 330,000 | P25098;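 active = inhibition of aptamer binding above 40%, roughly 3 SD of noise, on plates passing a quality check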;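 also: median bead fluorescence of bound FAM aptamer so fluorescent compounds give negative values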
Ins promoter up: MIN6 insulin promoter up-regulation; z-score at 5 µM; AID 1625; MIN6 insulin promoter-GFP reporter, high-content imaging; active compounds read high; hit rate 0.3% among 190,000;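 active = z-score above 3 at 5 µM with at least 500 cells counted in the well; inconclusive = wells under 500 cells, flagged as cytotoxic or low count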
ABCB1 inh: human ABCB1 inhibition, ABCG2 as counter-screen; P08183; CCRF-Adr cells, JC-1 efflux, flow cytometry; inhibition, % at 6.6 µM; hit rate 0.067% among 190,000; in the data active = inhibition above about 40%;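 also: 0% = vehicle and 100% = reference inhibitor; higher value means more JC-1 retained so stronger ABCB1 efflux block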
ABCG2 block: inhibitors of human ABCG2 transporter, ABCB1 counter-screen. Q9UNQ0. IgMXP3 cells, JC-1 efflux, flow cytometry. inhibition, % at 6.6 µM. hit rate 0.1% among 190,000. AID 1325;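 active = inhibition above 80%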;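 also: 0% = DMSO and 100% = nicardipine control wells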
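Times: 10 min at 25 °C | Test system: Two drug-resistant human cell lines, ABCG2 and ABCB1 | Quantity: 3 million cells/mL final, two lines in 1:1 ratio | Signal: Flow cytometry, 530 nm JC-1 signal | Dosing: Compound at 6.6 µM | Controls: Nicardipine and DMSO wells | Reagent: JC-1 as fluorescent efflux pump substrate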
ABCB1 single pt: confirmation of human ABCB1 transporter inhibitors, ABCG2 counter-screen; inhibition, % at 6.6 µM; shares compounds with ABCG2 block; CCRF-Adr cells, JC-1 efflux, flow cytometry; hit rate 7% among 270;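 active = inhibition of pump activity above 50%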;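 also: 0% = DMSO and 100% = nicardipine full pump inhibition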
ABCG2 confirm: inhibits human ABCG2 efflux, confirmed at single point; hit rate 6% among 270; IgMXP3 cells, JC-1 efflux, flow cytometry; AID 1453; shares compounds with ABCG2 block; inhibition, % at 6.6 µM;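 active = inhibition above 50%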;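 also: 0% = DMSO wells and 100% = nicardipine pump inhibitor wells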
IgMXP3 autofluor: IgMXP3 autofluorescence flag for ABCG2 confirmation; AID 1480; shares compounds with ABCG2 block; hit rate 30% among 270; IgMXP3 cells, compound autofluorescence 488/530 nm, flow; active compounds read high; fluorescence at 6.6 µM;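 active = fluorescence in ABCG2-expressing cells above the plate's control-well mean plus 3 SD, cut at about 15 in these data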;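 also: median cell fluorescence with compound minus that of DMSO-treated control cells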
CCRF autofluor: CCRF-Adr autofluorescence flag for ABCB1 confirmation; shares compounds with ABCG2 block; CCRF-Adr cells, compound autofluorescence 488/530 nm, flow cytometry; active compounds read high; fluorescence at 6.6 µM; hit rate 30% among 270; AID 1483;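 active = fluorescence beyond the plate control mean plus 3 SD, with a fluorescence-to-maximum score over 2, cut at about 25 in these data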
* = called active by the depositor; u = inconclusive; x = no result shown; + = active, no number.

SMILES	Tn7 DDE FP	Tn6 DDE FP	GRK2 aptamer HTS	Ins promoter up	ABCB1 inh	ABCG2 block	ABCB1 single pt	ABCG2 confirm	IgMXP3 autofluor	CCRF autofluor
CCCN1C(=O)/C(=C\C=C2\N(CC)c3ccccc3C2(C)C)SC1=S	-2	-8	x	x	68*	104*	-27	5	63*	252*
COCCCNC(=O)C[C@@H]1C(=O)N2CCCC3=C2[C@@]1(C(=O)OC)CCCC3	-7	-7	x	x	x	x	x	x	x	x
COc1ccc(CCNC(=O)COC(=O)/C=C/c2ccc(OCC#N)c(OC)c2)cc1	-3	-4	2	-0.08	-1	6	x	x	x	x
O=[N+]([O-])c1ccccc1C=Nn1c(-c2cc(-c3ccccc3)n[nH]2)n[nH]c1=S	2	-2	x	x	x	x	x	x	x	x
CC1(C)c2ccccc2N2CC(=O)NC21/C=C/c1ccco1 (centres undefined)	6	7	0	3.3*	0	2	x	x	x	x
NC(=O)COC(=O)c1cccc(S(=O)(=O)N2CCCCC2)c1	0	8	2	1.5	0	2	x	x	x	x
Cc1ccc(-c2csc3nc(SCC(=O)N(C)C)n(Cc4ccccc4)c(=O)c23)cc1	2	-2	8	-0.3	28	121*	18	20	-0.44	-0.99
O=C1CCC[C@H]2Cc3nc4cc5c(cc4cc3C[C@]23CCCN13)OCO5	-2	-4	x	x	x	x	x	x	x	x
C[C@@H]1CCCCO[C@H](CN(C)C(=O)CCC(F)(F)F)[C@H](C)CN([C@@H](C)CO)C(=O)c2cc(NS(=O)(=O)c3ccc(Cl)cc3)ccc2O1	-1	-7	x	x	x	x	x	x	x	x
Cc1c(C(=O)Nc2cccc(Cl)c2)c2ccccn2c1CCc1ccncc1	-5	-2	x	0.12	66*	99*	56*	42	-1.5	-3.7
CCNC(=O)Cn1c(=O)c(=O)n(Cc2ccccc2)c2ccc(Cl)cc21	1	1	3	0.55	1	95*	-4	4	2.6	27*
Cc1c(C(c2ccc([N+](=O)[O-])cc2)c2c(C)n(C)n(-c3ccccc3)c2=O)c(=O)n(-c2ccccc2)n1C	4	-1	0	4.1*	0	0	x	x	x	x
O=C(O)c1cccc(-c2ccc3c(c2)OCO3)c1	3	0	0	x	x	x	x	x	x	x
CCN(CC)c1ccc(/C=c2/sc3nnc(-c4ccccc4C)n3c2=O)cc1	2	0	0	3	77*	64	25	13	139*	249*
O=C(C(=O)N1CCCCCC1)c1c[nH]c2ccccc12	-1	-4	2	x	x	x	x	x	x	x
CSc1nc(N2CCN(C)CC2)c2c(c1C#N)CC(C)(C)OC2	1	5	3	-0.43	x	x	x	x	x	x
C/C(=N\NC(=O)COc1cc(C)cc(C)c1)c1ccc(N2CCOCC2)cc1	-4	0	3	-0.2	0	92*	1	42	-2.2	-4.6
COc1c2c(nc3ccccc13)OC(C(C)(O)COC(C)=O)C2 (centres undefined)	4	-1	0	3.3*	0	4	x	x	x	x
CCOC(=O)[C@@]12CCCC=C1N(CCc1ccc(Cl)cc1)C(=O)[C@H]2CC(=O)NCc1cccc(C(F)(F)F)c1	6	-8	x	x	x	x	x	x	x	x
O=C(NCc1ccccc1)C1CCN(c2nc(-c3ccc(Br)cc3)cs2)CC1	-2	1	x	x	x	x	x	x	x	x
O=C(c1ccc(F)cc1Cl)N1CCC(Oc2cccnc2)CC1	-2	0	x	x	x	x	x	x	x	x
Cn1cccc1C(=O)N1CCN(S(=O)(=O)c2cccs2)CC1	-5	3	x	x	x	x	x	x	x	x
COC(=O)[C@H]1C[C@@]2(c3ccccc3)c3ccccc3N(S(=O)(=O)c3ccccc3)[C@H]2N1	6	-4	x	x	x	x	x	x	x	x
COC(=O)C1CN(CC(C)C)CCS(=O)(=O)N1Cc1ccc(Cl)cc1 (centres undefined)	-5	-4	x	x	x	x	x	x	x	x
CN1C(=CC=C2C=C(I)C(=O)C(I)=C2)C(C)(C)c2ccccc21	-2	-28	x	-0.24	x	x	x	x	x	x
SMILES	Tn7 DDE FP	Tn6 DDE FP	GRK2 aptamer HTS	Ins promoter up	ABCB1 inh	ABCG2 block	ABCB1 single pt	ABCG2 confirm	IgMXP3 autofluor	CCRF autofluor
COc1ccc(/C=C/C(=O)Nc2cccc(C(C)=O)c2)cc1	9	-9	88*	-0.04	x	0	x	x	x	x
CCCCCn1nnnc1C1c2ccccc2OCC(=O)N1Cc1ccco1 (centres undefined)	-8	8	x	x	x	x	x	x	x	x
CCCOc1ccc(N2C(=O)CC(N3CCN(C(=O)c4ccco4)CC3)C2=O)cc1 (centres undefined)	6	17*	3	0.48	1	2	x	x	x	x
CC(C)CCNC(=O)CSc1nc2c(c(=O)[nH]1)CCC2	-1	-1	x	x	x	x	x	x	x	x
COC(=O)[C@]12CCCCC=C1N(Cc1ccc(OC)cc1)C(=O)[C@@H]2CC(=O)N1CCCCC1	6	0	x	x	x	x	x	x	x	x
CSc1nc(N2CCCC2)c2c(c1C#N)CC(C)(C)OC2	9	6	1	x	7	63	16	32	0.96	0.11
